Screening data (PubChem BioAssay)
TCR CD3 inh – inhibitors of human TCR-CD3 interaction, primary screen, biochemical, fluorescence, TAMRA-labeled TCR probe. T-cell receptor (TCR). inhibition, % at 9.4 µM. 360,000 compounds, 0.37% hits. AID 651800, 2012; in the data active = inhibition above about 19%;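 note: recombinant mutant TCR 2C K166C tagged with TAMRA read by polarization; 0% = receptor in buffer alone and 100% = receptor with positive control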
ABHD4 inh – ABHD4 inhibitors, primary screen, biochemical, fluorescence polarization, mouse; (Lyso)-N-acylphosphatidylethanolamine lipase (Mus musculus), Q8VD66; inhibition, % at 8.92 µM; AID 720543, 2013; purified mABHD4, FP-Rh probe fluorescence polarization; 370,000 compounds, 0.54% hits;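 active = inhibition exceeding the mean over every tested compound plus 3 SD, cut at about 30% in these data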;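 note: 0% = plate median of compound wells and 100% = S159A mutant with DMSO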
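Test system: mABHD4 protein | Buffer or medium: HEPES pH 7.0 buffer, 150 mM NaCl, 0.01% Pluronic F-127 | Probe or stimulus: FP-Rh fluorescent activity-based probe, added after compound pre-incubation | Timing: Pre-incubation 45 min, probe exposure 60 min, at 25 °C | Technique: Fluorescence polarization, excitation 525 nm, emission 598 nm, BODIPY TMR filters | Repeats: Single well per compound (singlicate)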
SIAE primary – human SIAE inhibitors, primary screen, biochemical, fluorescence polarization, FP-Rh probe, 1536-well HTS; AID 1053197, 2014; 370,000 compounds, 0.69% hits; inhibition, % at 9.66 µM; SIAE FP-Rh probe binding;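 active = inhibition above a cutoff: mean of compounds within the control limits plus 3 SD of those, cut at about 17% in these data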;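 note: 0% = plate median of compound wells and 100% = probe without SIAE protein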
Target sequence (Q9HAT2 whole entry, looked up): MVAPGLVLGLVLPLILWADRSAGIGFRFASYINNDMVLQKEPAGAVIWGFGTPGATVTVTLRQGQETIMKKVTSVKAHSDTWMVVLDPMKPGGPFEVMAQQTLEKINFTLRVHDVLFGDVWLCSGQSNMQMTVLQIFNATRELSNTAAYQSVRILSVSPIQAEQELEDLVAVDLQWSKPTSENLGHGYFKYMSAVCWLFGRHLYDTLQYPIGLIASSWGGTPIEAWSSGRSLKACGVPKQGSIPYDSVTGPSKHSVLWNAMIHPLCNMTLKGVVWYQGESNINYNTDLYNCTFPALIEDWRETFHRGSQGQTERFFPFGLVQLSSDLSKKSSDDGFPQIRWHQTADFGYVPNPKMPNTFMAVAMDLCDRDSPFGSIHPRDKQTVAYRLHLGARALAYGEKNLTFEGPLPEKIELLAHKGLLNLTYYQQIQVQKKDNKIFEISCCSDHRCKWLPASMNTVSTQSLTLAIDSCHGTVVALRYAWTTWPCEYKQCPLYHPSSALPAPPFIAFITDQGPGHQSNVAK
pPAFAH FP inh – pPAFAH enzyme inhibitors, primary screen, biochemical, fluorescence polarization, human; Platelet-activating factor acetylhydrolase (Homo sapiens), Q13093; inhibition, % at 3.39 µM; 330,000 compounds, 1.5% hits; recombinant pPAFAH, FP-rhodamine probe fluorescence polarization;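 active = inhibition above the mean inhibition across the screen plus 3 SD, cut at about 25% in these data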;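 note: inhibitors block binding of the rhodamine activity-based probe so polarization drops; 0% = enzyme with DMSO and 100% = wells lacking pPAFAH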
HTRA1 inhibitor – HTRA1 serine protease inhibitors, primary screen, biochemical, fluorescence polarization, HTS. 340,000 compounds, 0.5% hits. inhibition, % at 5.96 µM. Q92743. recombinant HTRA1, FP-rhodamine activity-based probe; in the data active = inhibition above about 36%;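 note: 0% = enzyme with DMSO and 100% = wells lacking enzyme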
Starred values were filed as active, the others as inactive; x = no result shown. In the library only some 2.3% were active in any assay of this set; here they are far more common.

SMILES	TCR CD3 inh	ABHD4 inh	SIAE primary	pPAFAH FP inh	HTRA1 inhibitor
O=C(NC(=S)NCc1ccccc1Cl)c1cccs1	2.7	-19.6	-4.2	26.8*	-34.6
Nn1c(SCc2ccc(Br)cc2)nnc1-c1n[nH]c2c1CCC2	x	1.8	-3.3	x	x
Fc1ccc(-n2cc(-c3ccccc3)c3c(=S)nc[nH]c32)cc1	1.6	8.3	5.3	29.5*	-3.7
CC1C=CC=CCCC=CC=CC=CC=CC(OC2O[C@H](C)[C@@H](O)[C@H](N)[C@@H]2O)CC(O)C(C(=O)O)C(O)CC(=O)CC(O)C(O)CCC(O)CC(O)CC(O)CC(=O)OC(C)C(C)C1O (stereo partly drawn)	x	-4.1	3.7	x	x
CCOC(=O)[C@]12CCCCC/C=C\1N(Cc1ccc(OC)cc1)C(=O)[C@H]2CC(=O)NCc1ccccc1	x	-1.0	5.6	x	x
CCc1ccccc1NC(=O)CSc1ccsc1[N+](=O)[O-]	-2.5	14.3	5.0	25.2*	5.4
O=C(CSc1ncnc2ccccc12)Nc1ccc2c(c1)OCCO2	-9.5	-9.9	-4.4	5.7	-0.2
CC(NC(=O)c1cc(S(=O)(=O)N2CCOCC2)ccc1N1CCCC1)c1ccc(Cl)c(Cl)c1 (stereo not drawn)	-4.6	7.0	3.8	28.4*	-7.9
O=S(=O)(NC1CCCC1)c1ccc(S(=O)(=O)N2CCc3ccccc32)cc1	3.4	-14.6	-3.3	27.4*	-37.8
O=C(NCc1cccnc1)/C(=C\c1ccc(-c2cccc(Cl)c2)o1)S(=O)(=O)c1ccccc1	7.2	0.5	-0.9	26.1*	-59.7
Cc1cccc(Cn2cc(COC(=O)NCCc3c[nH]c4ccccc34)nn2)c1	x	-2.9	0.3	x	x
CCCCn1c(Nc2ccccc2)nc2ccccc21	4.3	0.8	11.1	2.5	-6.0
Cc1ccc(NC(=O)N/C=C/c2ccc(Cl)cc2)cc1	8.5	0.4	-0.4	2.2	-5.8
Cc1ccc(NC(=S)Nc2cccc3ccccc23)cc1	-8.6	6.7	5.6	-3.4	3.9
Cc1cccc(C2C3=C(Nc4[nH]n(-c5ccccc5)c(=O)c42)c2ccccc2C3=O)c1 (stereo not drawn)	4.3	43.3*	20.3*	x	32.5
COc1cccc(OCC(=O)N(Cc2nc(-c3ccc(Cl)cc3)no2)C(C)C)c1	5.4	-6.9	-6.6	26.2*	-43.7
COc1ccccc1CNC(=O)COC(=O)c1ccc(C)c(S(=O)(=O)N2CCCCC2)c1	3.8	0.8	0.1	26.9*	-8.8
CCOCC(=O)NC(=O)N1C[C@H]2CON(C)[C@H]2C[C@H]1c1ccc(OC)cc1	x	2.4	-1.5	x	x
c1ccc(Nc2ccc(NCCc3c[nH]c4ccccc34)cc2)cc1	-9.6	23.1	12.9	x	x
CCC[C@H]1[C@@H](NC(=O)Nc2ccc3c(c2)OCO3)CC[C@@]23CCCN2C(=O)CCC[C@@H]13	x	7.3	3.2	x	x
Cn1c(Oc2cccnc2CN2CCCC2)nc2cc(-c3cccc(C(F)(F)F)c3)sc2c1=O	7.4	-9.9	-19.2	x	x
O=C(CSCc1ccco1)c1ccc(Cl)s1	x	x	x	25.3*	x
CCOc1ccc(-n2c(SCC(=O)Nc3cccc4ccccc34)nnc2-c2ccccc2)cc1	x	5.0	8.3	x	x
O=C(O)c1cccc(-c2ccc(/C=c3/sc4nc5ccccc5n4c3=O)o2)c1	14.8	15.2	-14.1	26.2*	-4.6
CCOc1ccc(N)cc1OC	-2.8	13.3	24.0*	3.5	16.9
SMILES	TCR CD3 inh	ABHD4 inh	SIAE primary	pPAFAH FP inh	HTRA1 inhibitor
CCN(C)C(=O)CNc1nnnn1-c1ccccc1	x	-0.1	6.7	x	x
CC(=O)N1CCN(c2ccc(Oc3ccc([N+](=O)[O-])c(C(F)(F)F)c3)cc2)CC1	x	x	x	24.7*	26.9
CCc1cc(=O)oc2cc(OC(C)C(=O)N3CC[C@@]4(O)CCCC[C@H]4C3)ccc12 (stereo partly drawn)	2.0	1.1	4.4	x	x
Cc1ccc(C2=CCN(C)C(=O)N2c2ccc(Br)cc2)cc1	x	-18.4	6.0	x	x
CN(C)c1ccc(NC(=O)CSc2nnc(-c3ccco3)c(-c3ccco3)n2)cc1	0.5	21.9	9.8	17.7	13.7
OCCN1CCN(c2ncnc3c2c(-c2ccccc2)cn3-c2ccc(F)cc2)CC1	2.3	-2.8	8.9	25.1*	1.9
CN1Cc2c(N3CCOCC3)nc3sc(C(=O)c4ccc(Br)cc4)c(N)c3c2CC1(C)C	-4.0	15.1	7.7	30.3*	x
O=Cc1ccc(O)c(O)c1	-7.5	3.6	1.5	0.8	2.3
O=C(N/N=C/c1ccc(-c2ccccc2C(=O)O)o1)c1cccs1	8.6	15.6	8.0	28.4*	2.1
CCCCCCCCN1C(=O)[C@@H](CC(=O)N2CCC(c3ccccc3)CC2)C[C@@]2(C(=O)OC)C1=C[C@H](C(C)(C)C)O[C@@H]2C	-2.2	5.1	1.0	x	x
N#Cc1c(SCC(=O)Nc2cccc(F)c2)sc2c(O)cc(=O)[nH]c12	8.4	-40.1	-5.4	29.7*	-19.7
COc1ccc(OC)c(C2C(C#N)=C(N)Oc3c2c(C)nn3-c2cccc(Cl)c2)c1 (stereo not drawn)	-10.6	21.9	10.3	10.7	10.7
CCCCCCCCCCCCCCCC[N+](C)(C)CCN(Cc1ccc(OC)cc1)c1ncccn1	x	x	x	31.8*	52.4*
CC(=O)N1CCc2c1cccc2S(=O)(=O)NC(CC(C)C)C(=O)Nc1ccc(F)cc1Cl (stereo not drawn)	x	0.9	-1.7	x	x
Cc1ccc(S(=O)(=O)Nc2cc(C(=O)O)ccc2N2CCC(C)CC2)cc1C	x	26.5	10.2	x	x
O=C(N[C@H]1C/C=C\C[C@H](CC(=O)N(CCO)Cc2ccccc2)C(=O)N[C@H](Cc2c[nH]c3ccccc23)COC1=O)OCC1c2ccccc2-c2ccccc21	1.8	-13.5	17.0	32.8*	-12.6
COc1ccccc1C(=O)CSc1nnc(-c2ccncc2)n1-c1ccc(Cl)cc1	x	3.8	3.7	x	x
COc1cc(N/C=C(\C(C)=O)c2ccccc2)cc(OC)c1	x	x	x	30.9*	-1.2
N#Cc1c(SCC(=O)Nc2ccc(Cl)cc2Cl)sc2c(O)cc(=O)[nH]c12	12.7	-1.8	-12.4	30.1*	-26.8
COc1cc(C2C(C#N)=C(N)Oc3c2c(-c2ccccc2)nn3-c2ccccc2)cc(OC)c1OC (stereo not drawn)	4.1	19.5	23.4*	22.6	6.9
CCN(CC)c1ccc(NC2CC(=O)N(CCc3ccc(OC)cc3)C2=O)cc1 (stereo not drawn)	6.2	28.7	9.9	27.6*	53.7*
Cn1c(=O)[nH]c(=O)c2c1nc(NC1CCCCC1)n2Cc1ccccc1	-1.9	-1.3	4.2	3.3	-9.2
O=C1N[C@H](Cc2ccccc2)COC(=O)[C@@H](Cc2ccc(F)cc2)CC/C=C/C[C@H]1CC(=O)N(CCO)Cc1ccccc1	3.6	-6.7	-8.8	28.9*	-33.8
